In brackets after ≈: the same amount, converted by molar mass.
Legend:
Type in all cases: functional
[1] = tested on: Staphylococcus epidermidis; experiment: Antibacterial activity tested against Staphylococcus epidermidis HCF Berset C
Outline: (§1)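 MICs (µg/mL) determined by conventional agar dilution against a panel of eight Gram-negative and five Gram-positive reference strains.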

[2] = Geometric mean of antibacterial activity (Gram -ve bacteria) of the compound
Outline: (§2)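 Geometric means calculated from agar-dilution MICs (µg/mL), taken separately across the five Gram-positive and the eight Gram-negative panel strains.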

Escherichia coli [3] = experiment: Antibacterial activity tested against Escherichia coli ATCC 8739; outline: as §1
Bacteria = experiment: Geometric mean of antibacterial activity (Gram +ve bacteria) of the compound; outline: as §2
Enterobacter cloacae = experiment: Antibacterial activity tested against Enterobacter cloacae OMNFI 174
Staphylococcus aureus [4] = experiment: Antibacterial activity against Staphylococcus aureus ATCC 6538; outline: as §1
Shigella = experiment: Antibacterial activity tested against Shigella enteritidis; outline: as §1
[5] = tested on: Staphylococcus epidermidis; experiment: Antibacterial activity tested against Staphylococcus epidermidis CPHL A2; outline: as §1
Escherichia coli [6] = experiment: Antibacterial activity tested against Escherichia coli ISF 432; outline: as §1
Providencia stuartii = experiment: Antibacterial activity tested against Providencia stuartii CNUR 5; outline: as §1
Proteus vulgaris = experiment: Antibacterial activity tested against Proteus vulgaris CNUR 5; outline: as §1
Klebsiella pneumoniae = experiment: Antibacterial activity tested against Klebsiella pneumoniae (Klebsiella pneumoniae) ATCC 10031; outline: as §1
Pseudomonas aeruginosa = experiment: Antibacterial activity tested against P. ae (Pseudomonas aeruginosa) ATCC 9027; outline: as §1
Staphylococcus aureus [7] = experiment: Antibacterial activity against Staphylococcus aureus MPR 5; outline: as §1
Enterococcus faecalis = experiment: Antibacterial activity tested against Streptococcus faecalis LEP Br; outline: as §1
Escherichia coli [8] = experiment: Inhibitory activity against gyrase supercoiling activity from Escherichia coli
Outline: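 Inhibition of DNA gyrase supercoiling activity, by a previously described protocol with slight modifications. IC50 derived by densitometric quantification of the supercoiled DNA peak in an agarose gel.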

SMILES | MIC [1] [µg/mL] | Geometric mean [2] | MIC (Escherichia coli [3]) [µg/mL] | Geometric mean (Bacteria) | MIC (Enterobacter cloacae) [µg/mL] | MIC (Staphylococcus aureus [4]) [µg/mL] | MIC (Shigella) [µg/mL] | MIC [5] [µg/mL] | MIC (Escherichia coli [6]) [µg/mL] | MIC (Providencia stuartii) [µg/mL] | MIC (Proteus vulgaris) [µg/mL] | MIC (Klebsiella pneumoniae) [µg/mL] | MIC (Pseudomonas aeruginosa) [µg/mL] | MIC (Staphylococcus aureus [7]) [µg/mL] | MIC (Enterococcus faecalis) [µg/mL] | IC50 (Escherichia coli [8]) [µg/mL]
Cc1c(N2CCCC2)c(N)cc2c(=O)c(C(=O)O)cn(C3CC3)c12 | 16 (≈ 48.9 µM) | 22.627 | 32 (≈ 97.7 µM) | 12.12 | 64 (≈ 195 µM) | 4 (≈ 12.2 µM) | 64 (≈ 195 µM) | 16 (≈ 48.9 µM) | 1 (≈ 3.05 µM) | 64 (≈ 195 µM) | > 128 | 0.5 (≈ 1.53 µM) | > 128 | 4 (≈ 12.2 µM) | 64 (≈ 195 µM) | –
Cc1c(N2CCc3ccccc3C2)c(F)cc2c(=O)c(C(=O)O)cn(C3CC3)c12 | 0.03 (≈ 0.0764 µM) | 0.451 | 0.06 (≈ 0.153 µM) | 0.046 | 4 (≈ 10.2 µM) | 0.03 (≈ 0.0764 µM) | 0.25 (≈ 0.637 µM) | 0.03 (≈ 0.0764 µM) | 0.03 (≈ 0.0764 µM) | 2 (≈ 5.1 µM) | 4 (≈ 10.2 µM) | 0.03 (≈ 0.0764 µM) | 4 (≈ 10.2 µM) | 0.03 (≈ 0.0764 µM) | 0.25 (≈ 0.637 µM) | 3.14 (≈ 8 µM)
Cc1c(N2CCN(C)CC2)c(F)cc2c(=O)c(C(=O)O)cn(C3CC3)c12 | 0.25 (≈ 0.696 µM) | 0.145 | 0.03 (≈ 0.0835 µM) | 0.162 | 0.03 (≈ 0.0835 µM) | 0.06 (≈ 0.167 µM) | 0.03 (≈ 0.0835 µM) | 0.25 (≈ 0.696 µM) | 0.03 (≈ 0.0835 µM) | 2 (≈ 5.56 µM) | 2 (≈ 5.56 µM) | 0.03 (≈ 0.0835 µM) | 2 (≈ 5.56 µM) | 0.03 (≈ 0.0835 µM) | 1 (≈ 2.78 µM) | –
Cc1c(N2CCC(C)CC2)c(N(C)C)cc2c(=O)c(C(=O)O)cn(C3CC3)c12 | 8 (≈ 20.9 µM) | 64 | 64 (≈ 167 µM) | 24.251 | 64 (≈ 167 µM) | 64 (≈ 167 µM) | 64 (≈ 167 µM) | 32 (≈ 83.4 µM) | 64 (≈ 167 µM) | 64 (≈ 167 µM) | 64 (≈ 167 µM) | 64 (≈ 167 µM) | 64 (≈ 167 µM) | 16 (≈ 41.7 µM) | 32 (≈ 83.4 µM) | –
Cc1c(N2CCN(C)CC2)c(N)cc2c(=O)c(C(=O)O)cn(-c3ccc(O)cc3)c12 | 16 (≈ 39.2 µM) | 2.378 | 0.125 (≈ 0.306 µM) | 18.37 | 8 (≈ 19.6 µM) | 16 (≈ 39.2 µM) | 4 (≈ 9.79 µM) | 8 (≈ 19.6 µM) | 0.125 (≈ 0.306 µM) | 8 (≈ 19.6 µM) | > 128 | 0.25 (≈ 0.612 µM) | 8 (≈ 19.6 µM) | 16 (≈ 39.2 µM) | 64 (≈ 157 µM) | –
Cc1c(N2CCCCC2)c([N+](=O)[O-])cc2c(=O)c(C(=O)O)cn(C3CC3)c12 | 8 (≈ 21.5 µM) | 41.5 | 32 (≈ 86.2 µM) | 9.189 | 64 (≈ 172 µM) | 32 (≈ 86.2 µM) | 64 (≈ 172 µM) | 8 (≈ 21.5 µM) | 4 (≈ 10.8 µM) | 64 (≈ 172 µM) | 64 (≈ 172 µM) | 64 (≈ 172 µM) | 64 (≈ 172 µM) | 1 (≈ 2.69 µM) | 32 (≈ 86.2 µM) | –
CN1CCN(c2cc3c(cc2N)c(=O)c(C(=O)O)cn3-c2ccc(F)cc2)CC1 | 8 (≈ 20.2 µM) | 1.834 | 0.125 (≈ 0.315 µM) | 10.556 | 4 (≈ 10.1 µM) | 8 (≈ 20.2 µM) | 4 (≈ 10.1 µM) | 8 (≈ 20.2 µM) | 0.125 (≈ 0.315 µM) | 4 (≈ 10.1 µM) | 128 (≈ 323 µM) | 0.125 (≈ 0.315 µM) | 8 (≈ 20.2 µM) | 4 (≈ 10.1 µM) | 64 (≈ 161 µM) | –
Cc1c(N2CCNC(C)C2)c(N)cc2c(=O)c(C(=O)O)cn(C3CC3)c12 (stereo unspecified) | 1 (≈ 2.81 µM) | 0.225 | 0.125 (≈ 0.351 µM) | 1.319 | 0.125 (≈ 0.351 µM) | 1 (≈ 2.81 µM) | 0.06 (≈ 0.168 µM) | 1 (≈ 2.81 µM) | 0.03 (≈ 0.0842 µM) | 2 (≈ 5.61 µM) | 4 (≈ 11.2 µM) | 0.03 (≈ 0.0842 µM) | 1 (≈ 2.81 µM) | 1 (≈ 2.81 µM) | 4 (≈ 11.2 µM) | –
Nc1cc2c(=O)c(C(=O)O)cn(C3CC3)c2cc1N1CCNCC1 | 16 (≈ 48.7 µM) | 0.836 | 0.25 (≈ 0.761 µM) | 42.224 | 0.25 (≈ 0.761 µM) | 64 (≈ 195 µM) | 0.25 (≈ 0.761 µM) | 16 (≈ 48.7 µM) | 0.03 (≈ 0.0914 µM) | 32 (≈ 97.5 µM) | 32 (≈ 97.5 µM) | 0.25 (≈ 0.761 µM) | 2 (≈ 6.09 µM) | 64 (≈ 195 µM) | 128 (≈ 390 µM) | –

From ChEMBL document CHEMBL1129660, “Studies on 6-aminoquinolones: synthesis and antibacterial evaluation of 6-amino-8-methylquinolones” (J Med Chem, 1996)
